Source: PubChem BioAssay (several laboratories)
Rows were chosen to be rich in hits. Some 4.5% of all compounds tested hit in one or more screens of this group.
CHOP UPR activ: apoptotic UPR (CHOP) activation; actives 0.34% (n = 330,000); CHO-CHOP luciferase reporter, luminescence; percent of tunicamycin response over DMSO baseline; activation, % at 10 µM;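 active means at 10 µM dose, activation of 40% or more, normalized to positive control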;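 further: 100% = tunicamycin at 10 µg/mL and 0% = DMSO alone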
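Test system: CHO CHOP reporter cells. Input: 500 CHO-CHOP cells per well. Medium: F12 with 10% FBS. Technique: luciferase luminescence. Measure: percent activation relative to tunicamycin control. Dosing: 10 µM compound, 0.5% DMSO. Timing: 16-18 h cell attachment, then 6 h compound exposure, 37 °C.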
UPR XBP1 act: activators of adaptive arm of unfolded protein response (XBP1). actives 0.33% (n = 330,000). activation, % at 20 µM. CHO-XBP1 luciferase reporter, IRE1-XBP1 UPR activation, luminescence; percent of tunicamycin response, DMSO as zero;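 active means versus positive control, 20 µM dose yields 30% or more activation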;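 further: 100% = tunicamycin at 10 µg/mL and 0% = DMSO only wells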
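assay system = CHO-XBP1 luciferase reporter cells | amount = 1000 cells/well | buffer or medium = F12 plus 10% FBS | compound dosing = single point, 20 µM final compound, 1% DMSO | incubation = 16-18 h cell attachment at 37 °C, then 6 h compound exposure | detection = Steady-Glo luminescence read | controls = tunicamycin 10 µg/mL and vehicle-only wells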
p97 inhibitor: inhibitors of human p97 ATPase. P55072. recombinant p97 ATPase, Kinase-Glo ATP luminescence, 3 h. inhibition, % at 8 µM. actives 0.42% (n = 220,000). AID 1481; in the data active means inhibition above about 15%;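 further: 0% = DMSO vehicle and 100% = wells lacking enzyme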
M18AAP inhibitor: blocks P. falciparum M18 aspartyl aminopeptidase | actives 1.2% (n = 290,000) | inhibition, % at 7.35 µM | recombinant PfM18AAP, H-Glu-NHMec fluorogenic cleavage;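 active means inhibition above the campaign mean inhibition over all tested compounds plus 3 SD, cut at about 28% in these data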;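 further: 0% = plate median of test compound wells and 100% = 2 mM ZnCl2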
CHOP inh: blocks CHOP induction under ER stress. CHO-K1 CHOP-promoter luciferase, tunicamycin-induced, 15-18 h. inhibition, % at 10 µM. actives 3.8% (n = 220,000). AID 2732;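 active means compounds that reduced the stress-induced luciferase reporter signal by more than about 70% of percent inhibition, limit read from the data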;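 further: 0% = tunicamycin plus vehicle and 100% = wells without tunicamycin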
NS3 helicase inh: blocks Hepatitis C virus NS3 helicase unwinding; actives 0.56% (n = 290,000); NS3 helicase DNA unwinding, Cy5 molecular beacon fluorescence; AID 1800; inhibition, % at 10.9 µM;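 active means inhibition above the mean of all tested compounds plus 3 SD, set per campaign, cut at about 35% in these data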;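 further: 0% = DMSO wells and 100% = thioflavine S control wells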
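Material: hepatitis C virus NS3 helicase domain fragment enzyme; measured by: Cy5 fluorescence, 0 and 60 min reads; control set: DMSO and thioflavine S; incubation: 60 min unwinding reaction at 25 °C after ATP addition; read-out basis: % inhibition from 60/0 min fluorescence ratio, DMSO 0%, thioflavine S 100%; repeats: singlicate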
The depositor's hits bear a star; · = not tested or not shown.

SMILES	CHOP UPR activ	UPR XBP1 act	p97 inhibitor	M18AAP inhibitor	CHOP inh	NS3 helicase inh
Cc1ccc(S(=O)(=O)CCC(=O)OCC(=O)Nc2cc(F)ccc2C)cc1	-0.4	0.1	·	·	·	·
COc1ccc(Br)cc1C(=O)Nc1ccc(C(=O)O)cc1	-0.8	-1.4	1.3	0.8	-4.6	3.5
COc1ccc(CCNC(=O)c2cc(-c3cc(Cl)cc(Cl)c3)oc2C)cc1	-0.8	-0.2	-0.6	-1.6	70.5*	2.0
COc1ccc(CNc2oc(-c3ccccc3)nc2C#N)cc1	0.4	3.4	0.8	-4.4	12.2	-12.6
NS(=O)(=O)c1ccc(CCNC(=O)c2ccc(Cl)s2)cc1	1.2	-1.3	·	-0.2	·	8.7
COc1ccc(-c2cn3cc(Cl)ccc3n2)cc1OC	5.5	5.5	2.8	-0.5	·	-2.9
O=C(NC1CC(=O)N(c2cccc(F)c2)C1)C(=O)c1c[nH]c2ccccc12 (stereo unspecified)	2.3	1.1	·	·	·	·
CC(=O)Nc1ccc(S(=O)(=O)NNC(=O)c2ccc([N+](=O)[O-])cc2)cc1	0.4	-3.9	·	21.0	·	8.6
O=S(=O)(Nc1ccc2oc(-c3ccccc3)nc2c1)c1ccccc1	4.1	5.3	2.6	-13.6	·	-19.5
CCOC(=O)C1=C(C)n2c(s/c(=C3\C(=O)Nc4ccccc43)c2=O)=NC1c1ccc(OC)cc1 (stereo unspecified)	4.1	15.9	2.0	-10.5	78.2*	-8.8
CC(C)(C)NC(=O)CSc1nc(O)cc(=O)n1-c1ccccc1F	0.2	-0.5	3.5	8.2	15.5	6.4
COc1ccc2[nH]c(C)c(CCN(Cc3cccs3)C(=S)Nc3ccc(F)cc3)c2c1	-1.0	-4.1	-4.4	0.1	77.7*	-6.6
COc1ccc(CCNC(=O)C2CCN(C(=O)c3ccc(Br)cc3)CC2)cc1OC	-1.1	-4.7	·	4.8	·	3.8
Cc1ccc(S(=O)(=O)c2c(N)n(CCCN(C)C)c3nc4ccccc4nc23)cc1	2.0	0.1	0.8	-4.5	-0.1	-52.1
O=C(NCc1ccccc1)C12CC3CC(CC(C3)C1)C2	-2.6	-0.3	-0.3	1.9	43.2	-6.0
CNc1nnc(-c2cc3cc(Cl)ccc3oc2=O)s1	7.1	3.3	0.8	12.8	77.8*	1.5
CON/C=C(\C=Nc1ccccc1)c1ncc(C(F)(F)F)cc1Cl	-2.2	-0.6	1.8	-5.7	89.4*	-11.5
Nn1cnnc1N/N=C/c1cc(Br)cc(Br)c1O	-5.1	0.7	1.6	52.2*	17.0	-5.4
CC(C)OC(=O)CC(=O)CSc1nc2c(cc1C#N)CCCCCC2	-1.4	0.7	4.0	7.7	30.7	7.3
CC(C)(C)NC(=O)C(=O)N/N=C/c1ccc(Br)cc1	2.1	4.2	-0.3	-7.3	16.5	1.3
CCn1c(=O)n(CC)c2cc(N3CCCC3)c(NC(=O)c3cc(Br)ccc3OC)cc21	-0.9	9.4	·	30.0*	·	3.1
COc1ccc(N2C(=O)CC(c3ccc(OC(C)C)cc3)C2=O)cc1 (stereo unspecified)	-1.1	-2.6	·	·	73.1*	·
CCCCCCOC(=O)Sc1nc2ccccc2o1	0.1	-1.6	3.2	11.7	95.1*	9.2
Cc1nc(Cl)sc1C(=O)Nc1cccc2ccccc12	3.0	0.4	-0.2	0.4	-1.5	4.6
C(=C\c1ccccc1)/CN1CCN(c2ncnc3c2oc2ccccc23)CC1	2.0	-0.1	-9.7	-2.2	94.0*	-1.9
SMILES	CHOP UPR activ	UPR XBP1 act	p97 inhibitor	M18AAP inhibitor	CHOP inh	NS3 helicase inh
O=C(/C=C/c1ccc(Cl)cc1)N(c1ccccn1)C1CCCCC1	-0.5	-2.5	0.0	5.2	70.4*	-7.5
CCOc1ccc(OCc2cccc(C(=O)N3CCOCC3)c2)cc1	-9.9	-10.3	-0.8	3.2	85.9*	4.7
CCn1c(=O)n(CC)c2cc(N3CCCC3)c(NC(=O)c3ccc(C)cc3)cc21	9.4	4.0	·	28.3*	·	0.2
CCOc1ccccc1-c1nc(-c2cc3ccc(C)cc3[nH]c2=O)no1	-1.4	6.3	-3.5	3.4	71.7*	2.6
CC(NC(=O)CCNC(=O)c1ccc(C(C)(C)C)cc1)c1ccccc1 (stereo unspecified)	0.4	-2.0	·	·	·	·
CCN1C[C@@H]2[C@@H]3C(=O)N(Cc4ccccc4)C(=O)[C@@H]3[C@](Cc3ccccc3)(C(=O)OC)N2C1=NC	2.6	1.2	·	·	·	·
Oc1c(Br)cc(Br)cc1CNc1cccc2cccnc12	1.9	-1.4	·	32.9*	·	30.5
O=C(CN1C(=O)/C(=C\c2cccc(Cl)c2)Oc2ccccc21)N1CCN(c2ccccn2)CC1	5.2	29.2	6.4	6.9	99.7*	10.0
O=C(Nc1nc(-c2ccccc2)cs1)NC1CCCCC1	4.5	3.1	1.5	4.4	93.2*	-5.1
NNc1cc([N+](=O)[O-])cc2c1C(=O)N(Cc1ccccc1)S2=O (stereo unspecified)	-0.9	-1.8	-0.6	42.3*	2.5	6.5
CCCCCc1nc2sc3c(c2c(=O)n1NC(=O)c1ccc([N+](=O)[O-])cc1)CC(C)(C)OC3	0.9	-1.3	0.7	0.0	76.4*	5.3
Cc1cc(C)nc(-n2nc(C)cc2NC(=O)c2cccc(S(=O)(=O)N3CCCCC3)c2)n1	·	·	5.1	-0.9	106.8*	-3.3
CCC(=O)/C=C1\Sc2ccc(OC)cc2N1CCO	0.3	-1.7	-7.3	29.5*	24.2	-0.8
CC1=C(C)CS(=O)N(S(=O)(=O)c2ccccc2)C1 (stereo unspecified)	4.3	1.1	-6.4	5.6	15.8	0.7
N#Cc1cccc(N=c2ssnc2Cl)c1	-0.1	4.5	1.8	29.2*	-1.1	-0.6
COc1ccc(OCC(O)CNC(=O)Nc2ccccc2)cc1 (stereo unspecified)	-2.0	-1.6	12.4	2.2	13.9	-0.1
O=C(Oc1ccc(Cl)c2cccnc12)c1cccc([N+](=O)[O-])c1	19.6	8.1	-4.3	-2.6	49.5	6.5
CC(=O)c1cccc(NC(=O)CCC(=O)Oc2ccc(C)cc2)c1	1.5	-7.7	·	-3.7	·	6.6
Cc1cc(C(C)(C)C)cc(C)c1COC(=O)c1cccnc1	1.5	-2.8	·	1.5	·	10.6
CCc1ccc(/C=C2/SC(=S)N(CCCC(=O)Nc3ccccc3C(=O)O)C2=O)cc1	-3.8	-5.0	·	0.1	·	0.7
Cc1cc(C(=O)NC(C)c2ccc3c(c2)OCO3)cs1 (stereo unspecified)	0.4	1.1	4.0	-1.6	73.7*	0.4
CN(Cc1ccco1)C(=O)Cn1ncc2c([nH]c3ccccc32)c1=O	1.1	-1.3	·	-0.9	·	3.6
Cc1ccc(CSc2n[nH]c(N)n2)cc1	0.8	0.7	2.2	-2.6	-7.2	-3.8
